One data set has as its system Human alphaherpesvirus 1. The data set is described as follows: Antiviral activity against HSV 1 infected in African green monkey Vero cells assessed as reduction in plaque formation incubated for 36 hrs by crystal violet staining based assay. It is filed as functional, organism-based. Summed up:
(§1)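 Plaque reduction in Vero cells: virus adsorbed 60 min, then compound added in a carboxymethylcellulose overlay. Plaques counted after 36 h by crystal violet staining.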

Data set [1] concerns Human betaherpesvirus 5. The data set is described as follows: Antiviral activity againstpp28-luciferase expressing HCMV Towne infected in human HFF cells assessed as reduction in viral replication treated with compound following viral infection at MOI of 1 PFU/cells measured after 3 days in presence of GCV by luciferase reporter gene assay. In kind it is functional, organism-based. As to conditions: Human betaherpesvirus 5, strain Towne, 72 h. Summed up: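 HFFs in 96-well plates were infected with pp28-luciferase Towne HCMV, in which luciferase is driven by the UL99 late promoter, at MOI 1. A dose-response of each drug alone gave its EC₅₀. Combinations started at twice each EC₅₀ in DMEM with 4% FBS, followed by two-fold serial dilutions, and were added after infection. Luciferase was read in cell lysates at 72 hpi. The Bliss ratio is observed over expected inhibition.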
Background: A reporter such as luciferase makes a cellular process visible.

Data set [2] concerns Human betaherpesvirus 5. In words: Antiviral activity against pp28-luciferase expressing HCMV Towne infected in human HFF cells assessed as reduction in viral replication treated with compound at 24 hrs post viral infection at MOI of 1 PFU/cell and measured after 3 days by luciferase reporter gene assay. The following applies: strain Towne. It is filed as functional, organism-based. Summed up:
(§2)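 Time-of-addition in HFFs infected with HCMV Towne (MOI 1). Add-on: compound added at 0, 6, 24 or 48 hpi. Removal: compound added right after infection and washed out after 0, 6, 24 or 48 h. Luciferase read at 72 hpi.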

In data set [3] the test system is Human betaherpesvirus 5. In words: Inhibition of viral protein expression in HCMV Towne infected in human HFF cells assessed as reduction in UL44 expression at 0.1 to 10 uM treated with compound following viral infection at MOI of 1 PFU/cell measured at 72 hrs post infection by Western blot analysis. In kind it is functional, organism-based. The following applies: strain Towne. Summed up:
(§3)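 HFFs infected with HCMV Towne (MOI 1), then treated with compound. Lysates taken at 72 hpi, equal protein loaded on 8–10% Tris-glycine SDS-PAGE and transferred to PVDF. Primary antibodies overnight at 4 °C, HRP secondary, chemiluminescent detection; β-actin as loading control.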

Data set [4] deals with Human betaherpesvirus 5. The data set is described as follows: Antiviral activity against pp28-luciferase harboring UL97 C607Y mutant expressing GCV-resistant HCMV Towne infected in human HFF cells assessed as reduction in viral replication at 0.5 to 3 uM treated with compound following viral infection at MOI of 0.1 PFU/cell and measured at 72 hrs post infection by luciferase reporter gene assay. As to conditions: strain Towne. In kind it is functional, organism-based. Summed up: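 HFFs infected with GCV-resistant pp28-luciferase Towne (MOI 0.1), then treated with a compound dilution series. Luciferase, driven by the UL99 late promoter, read in cell lysates at 72 hpi. Data are mean ± SD of triplicates from a single experiment.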

Data set [5] relates to Human betaherpesvirus 5. In words: Antiviral activity against HCMV Towne infected in human HFF cells assessed as reduction in plaque formation treated with compound following viral infection at MOI of 1 PFU/cell and measured at 10 days post-infection in presence of letermovir by crystal violet staining based assay. It is filed as functional, organism-based. As to conditions: Human betaherpesvirus 5, strain Towne, 240 h.

Data set [6] relates to Human betaherpesvirus 5. In words: Antiviral activity against HCMV Towne infected in human HFF cells assessed as reduction in viral DNA replication at 2 uM treated with compound following viral infection at MOI of 0.1 PFU/cell by US17 real time PCR analysis. It is filed as functional, organism-based. As to conditions: strain Towne. Summed up:
(§4)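 At set time points supernatants were harvested and cells lysed for DNA. Cell-associated viral DNA and supernatant viral DNA quantified by real-time PCR targeting a 151-bp conserved US17 region.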
For orientation: Quantitative PCR measures a nucleic acid by following its amplification.

Data set [7] concerns Human betaherpesvirus 5. In words: Antiviral activity against HCMV TB40 infected in human HFF cells assessed as reduction in plaque formation at 0.1 to 3 uM treated with compound following viral infection at […] measured after 8 days by crystal violet staining analysis. In kind it is functional, organism-based. Summed up:
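HFFs (2 × 10⁵/well) infected with HCMV TB40 at about 100 plaques/well for 90 min. Inoculum removed, then DMEM with 0.5% CMC, 4% FBS and compound added. Incubated at 37 °C; plaques stained with crystal violet and counted at 8 dpi. Experiment repeated three times; one representative shown.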

The subject of another data set is HFF. The data set is described as follows: Cytotoxicity against human HFF cells assessed as reduction in cell viability incubated for 72 hrs or 10 days by MTT assay. It is filed as cell-based. Summed up: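 MTT assay on uninfected cells exposed to compound for 72 h or 8–10 days, matching the antiviral assay durations. MTT (5 mg/mL stock in PBS) added, then 2–3 h at 37 °C. Formazan absorbance read at 560 nm.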
A general note: Tetrazolium dyes change colour on reduction, which living cells bring about.

The next data set relates to Human gammaherpesvirus 4. In words: Antiviral activity against EBV infected in human AKATA cells assessed as reduction in IgG-induced lytic virus replication measured at 48 hrs post-lytic induction by qRT-PCR analysis. In kind it is functional, organism-based.
The next data set relates to Human alphaherpesvirus 2. The data set is described as follows: Antiviral activity against HSV 2 infected in African green monkey Vero cells assessed as reduction in plaque formation incubated for 36 hrs by crystal violet staining based assay. In kind it is functional, organism-based. Summed up: as §1
Data set [8] relates to Human betaherpesvirus 5. In words: Antiviral activity against HCMV TB40 infected in human HFF cells assessed as reduction in plaque formation treated with compound following viral infection and incubated for 8 to 10 days by crystal violet staining based assay. In kind it is functional, organism-based. As to conditions: Human betaherpesvirus 5, TB40, HFF.
For data set [9], the system named is Human betaherpesvirus 5. In words: Antiviral activity against pp28-luciferase expressing HCMV Towne infected in human HFF cells assessed as reduction in viral replication treated with compound immediately after viral infection at MOI of 1 PFU/cell followed by compound washout after 6 hrs and measured after 3 days by luciferase reporter gene assay. In kind it is functional, strain Towne. Summed up:
as §2

In data set [10] the test system is Human betaherpesvirus 5. In words: Inhibition of viral protein expression in HCMV Towne infected in human HFF cells assessed as reduction in pp65 expression at 0.1 to 10 uM treated with compound following viral infection at MOI of 1 PFU/cell measured at 72 hrs post infection by Western blot analysis. The following applies: strain Towne. It is filed as functional, organism-based. Summed up: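 Lysates taken at 72 hpi, equal protein run on SDS-PAGE and transferred to PVDF. Immunoblot for viral proteins (IE1/2, UL84, UL44, pp65) with β-actin as loading reference, chemiluminescent detection.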

In data set [11] the test system is Human betaherpesvirus 5. In words: Inhibition of viral protein expression in HCMV Towne infected in human HFF cells assessed as reduction in IE2 expression at 0.1 to 10 uM treated with compound following viral infection at MOI of 1 PFU/cell measured at 72 hrs post infection by Western blot analysis. It is filed as functional, organism-based. As to conditions: strain Towne. Summed up:
as §3

The test system of data set [12] is Human betaherpesvirus 5. In words: Inhibition of viral protein expression in HCMV Towne infected in human HFF cells assessed as reduction in UL84 expression at 0.1 to 10 uM treated with compound following viral infection at MOI of 1 PFU/cell measured at 72 hrs post infection by Western blot analysis. The following applies: strain Towne. In kind it is functional, organism-based. Summed up: as §3

In data set [13] the test system is Human betaherpesvirus 5. The data set is described as follows: Antiviral activity against HCMV Towne infected in human HFF cells assessed as reduction in viral DNA yields in the supernatant at 2 uM treated with compound following viral infection at MOI of 0.1 PFU/cell by US17 real time PCR analysis. It is filed as functional, organism-based. The following applies: strain Towne. Summed up: as §4

Data set [14] in a line: Antiviral activity against Mouse Cytomegalovirus Smith (ATCC VR-1399) infected in mouse MEF cells assessed as reduction in plaque formation measured after 3 days by crystal violet staining based assay. It is filed as functional, cell-based, Murine cytomegalovirus (strain Smith). Summed up: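 Plaque reduction with MCMV Smith in mouse embryonic fibroblasts, with compound in a carboxymethylcellulose overlay. Assay ended at 3 days and plaques counted after crystal violet staining.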

Data set [15] relates to Human betaherpesvirus 5. The data set is described as follows: Antiviral activity against HCMV Towne infected in human HFF cells assessed as reduction in plaque formation treated with compound following viral infection and incubated for 8 to 10 days by crystal violet staining based assay. It is filed as functional, organism-based. As to conditions: Human betaherpesvirus 5, strain Towne.

Data set [16] relates to Human betaherpesvirus 5. In words: Antiviral activity against GCV-resistant HCMV Towne infected in human HFF cells assessed as reduction in plaque formation treated with compound following viral infection and incubated for 8 to 10 days by crystal violet staining based assay. It is filed as functional, organism-based. As to conditions: Human betaherpesvirus 5, strain Towne.

For data set [17], the system named is Human betaherpesvirus 5. In words: Antiviral activity against HCMV Towne infected in human HFF cells assessed as reduction in viral DNA yields in the supernatant at 1.5 uM treated with compound following viral infection at MOI of 0.1 PFU/cell by US17 real time PCR analysis. In kind it is functional, organism-based. As to conditions: strain Towne. Summed up:
as §4

Data set [18] has as its system Human betaherpesvirus 5. In words: Antiviral activity against HCMV Towne infected in human HFF cells assessed as reduction in viral DNA replication at 1.5 uM treated with compound following viral infection at MOI of 0.1 PFU/cell by US17 real time PCR analysis. As to conditions: strain Towne. In kind it is functional, organism-based. Summed up: as §4
Data set [19] relates to Human betaherpesvirus 5. The data set is described as follows: Inhibition of viral protein expression in HCMV Towne infected in human HFF cells assessed as reduction in IE1 expression at 0.1 to 10 uM treated with compound following viral infection at MOI of 1 PFU/cell measured at 72 hrs post infection by Western blot analysis. It is filed as functional, organism-based. The following applies: strain Towne. Summed up: as §3

Two molecules from ChEMBL document CHEMBL4354867, “Validation and Characterization of Five Distinct Novel Inhibitors of Human Cytomegalovirus” (J Med Chem, 2020) can be followed below.

SMILES strings stand for the structures. Active and inactive are the calls of the source. The calls are words filed in the database; no cut-off is given here.

For the molecule `CCc1ccc(NC(=O)[C@H](Cc2c[nH]c3ccccc23)NC(=O)[C@@H]2Cc3ccccc3CN2)cc1`, the EC50 was 1780 nM with Human alphaherpesvirus 1 (Human alphaherpesvirus 1, Vero, 36 h, read-out: EC50); 550 nM in the data set on Human betaherpesvirus 5 [1]; 140 nM with Human betaherpesvirus 5 [5]; “Not Active” in the data set with Human gammaherpesvirus 4; 1300 nM in the data set with Human alphaherpesvirus 2 (Human alphaherpesvirus 2, Vero, 36 h, read-out: EC50); 340 nM in the data set on Human betaherpesvirus 5 [8]. For the same molecule, the EC50 was 11700 nM in [14] (Murid betaherpesvirus 1, ATCC VR-1399, MEF, 72 h, read-out: EC50); 640 nM in the data set on Human betaherpesvirus 5 [15]; 170 nM in the data set on Human betaherpesvirus 5 [16]. Besides, in the data set with Human betaherpesvirus 5 [2], the result was inactive. The inhibition entry with Human betaherpesvirus 5 [3], with Human betaherpesvirus 5 [10], in the data set on Human betaherpesvirus 5 [11] and in the data set with Human betaherpesvirus 5 [12] was “Active” each time. The result with Human betaherpesvirus 5 [4], in the data set on Human betaherpesvirus 5 [6], with Human betaherpesvirus 5 [7] and with Human betaherpesvirus 5 [13] was Active. Also, the CC50 in the data set on HFF came to 86000 nM. Moreover, the “inhibition (INH)” value with Human betaherpesvirus 5 [9] is on record as 100%.

As to `Nc1c(S(=O)(=O)c2cccs2)c2nc3ccccc3nc2n1Cc1ccccc1`, the EC50 result with Human alphaherpesvirus 1 (vero) was “Not Active”; in the data set on Human betaherpesvirus 5 [1], 570 nM; in the data set on Human betaherpesvirus 5 [5] it was 130 nM; with Human gammaherpesvirus 4 (human gammaherpesvirus 4, 48 h, read-out: EC50) it was over 10000 nM; in the data set on Human alphaherpesvirus 2 (vero) it was “Not Active”; in the data set with Human betaherpesvirus 5 [8], 330 nM. The figures for the half-maximal effective concentration (EC50) entry (in data set [14] (mef); in the data set on Human betaherpesvirus 5 [15]; in the data set on Human betaherpesvirus 5 [16]) were “Not Active”, 390 nM and 260 nM, respectively. Besides, the outcome in the data set on Human betaherpesvirus 5 [17], with Human betaherpesvirus 5 [4], in the data set on Human betaherpesvirus 5 [7], with Human betaherpesvirus 5 [18] and in the data set on Human betaherpesvirus 5 [9] (strain Towne) was Active. Also, the result in the data set with Human betaherpesvirus 5 [2] was inactive. Besides, the inhibition entry in the data set on Human betaherpesvirus 5 [3], in the data set on Human betaherpesvirus 5 [19], with Human betaherpesvirus 5 [10], with Human betaherpesvirus 5 [11] and in the data set on Human betaherpesvirus 5 [12] was “Active” in each case. Further, the CC50 with HFF is over 250000 nM.

As usually defined, the EC50 is the concentration giving half of the maximal effect. Broadly, the CC50 is the concentration that lowers cell viability or growth by half.
